Blank lines part the entries; values can stand above or below the compound they belong to.
Assays:
[1] = Cell adhesion measured using the inhibitory concentration against Human umbilical vein endothelial cell (HUVEC) activation, with Na51CrO4 as radioligand at 100 uM; format: functional
Method in brief: (§1)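 Confluent second-passage HUVEC monolayers were stimulated with TNF-α (200 U/mL) for 4 h with or without compound at 100 μM, then washed. Fresh human neutrophils labelled with Na⁵¹CrO₄ (5 × 10⁵) were added for 30 min at 37 °C. Non-adherent cells were aspirated and adherent cells lysed in NH₄OH; lysates were γ-counted. Results are % inhibition of TNF-stimulated adherence, triplicate. IC50 came from linear regression at 33.3–1.0 μM.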

[2] = The compound was tested for inhibitory activity against intercellular adhesion molecule (ICAM)-1 mediated cell adhesion in Human aortic endothelial cell culture, by using HAEC surface expression assay at 50 uM; format: functional
Method in brief: (§2)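 Confluent human aortic endothelial cells were incubated with TNF-α (250 U/mL) and compound (0.005% DMSO final) for 18 h. Cells were formalin-fixed and probed with anti-ICAM-1 mAb (2 h, 37 °C), then peroxidase anti-mouse IgG (1 h) and colour reagent (15 min). Read-out was OD414.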

[3] = The compound was tested for inhibitory activity against E-Selectin mediated cell adhesion in Human umbilical endothelial cell culture, by using HUVEC surface expression assay.; format: functional, cell-based
Method in brief: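 Confluent HUVECs were given compound 30 min before TNF-α (140 U/mL final), then incubated 4 h at 37 °C. Unstimulated background was subtracted and results given as % inhibition versus vehicle. IC50 came from linear regression; average of two assays, each in triplicate.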

[4] = The compound was tested for inhibitory activity against vascular cell adhesion molecule (VCAM)-1 mediated cell adhesion in Human aortic endothelial cell culture, by using HAEC surface expression assay at 50 uM; format: functional
Method in brief: (§3)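 Human aortic endothelial cells at confluence were incubated with TNF-α (250 U/mL) and compound (0.005% DMSO final) for 18 h, then formalin-fixed. Cells were probed with anti-VCAM-1 mAb (2 h, 37 °C), then biotin anti-mouse IgG+IgM F(ab)₂ (1 h), then [¹²⁵I]streptavidin (15 min, 4 °C). NaOH digests were counted.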

[5] = The compound was tested for inhibitory activity against intercellular adhesion molecule (ICAM)-1 mediated cell adhesion in Human umbilical endothelial cell culture, by using HUVEC surface expression assay.; format: functional, cell-based
Method in brief: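 HUVECs were pretreated with compound for 30 min, then stimulated with TNF-α (140 U/mL final) for 4 h at 37 °C. Unstimulated background was subtracted and results given as % inhibition versus vehicle. IC50 came from linear regression; average of two triplicate assays.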

[6] = The compound was tested for cell adhesion by measuring the inhibitory concentration against Human umbilical vein endothelial cell (HUVEC) activation, using Na51CrO4 as radioligand.; format: functional, cell-based
[7] = The compound was tested for cell adhesion by measuring the inhibitory concentration against Human umbilical vein endothelial cell (HUVEC) activation, using calcein-AM as radioligand; format: functional, cell-based
[8] = The compound was tested for cell adhesion by measuring the inhibitory concentration against Human umbilical vein endothelial cell (HUVEC) activation, using calcein-AM as radioligand at 100 uM; format: functional
[9] = The compound was tested for cell adhesion by measuring the inhibitory concentration against Human umbilical vein endothelial cell (HUVEC) activation using neutrophils labelled with calcein-AM at 100 uM; format: functional
[10] = cell adhesion assay; measuring the inhibitory concentration against Human umbilical vein endothelial cell (HUVEC) activation, using Na51CrO4 as radioligand at 100 uM; format: functional; conditions: in the assay text read “calcein-AM” for “Na51CrO4”
[11] = The compound was tested for cell adhesion by measuring the inhibitory concentration against Human umbilical vein endothelial cell (HUVEC) activation, using calcein-AM as radioligand at 33 uM; format: functional
[12] = Tested for cell adhesion by measuring the inhibitory concentration against Human umbilical vein endothelial cell (HUVEC) activation, using Na51CrO4 as radioligand at 100 uM; format: functional; method in brief: as §1
[13] = The compound was tested for cell adhesion by measuring the inhibitory concentration against Human umbilical vein endothelial cell (HUVEC) activation, using Na51CrO4 as radioligand at 50 uM; format: functional
[14] = The compound was tested for cell adhesion by measuring the inhibitory concentration against Human umbilical vein endothelial cell (HUVEC) activation, using Na51CrO4 as radioligand at 100 uM; format: functional; method in brief: as §1
[15] = The compound was tested for cell adhesion by measuring the inhibitory concentration against Human umbilical vein endothelial cell (HUVEC) activation, using Na51CrO4 as radioligand at 100 micro M; format: functional; method in brief: as §1
[16] = Inhibitory activity against Human umbilical vein endothelial cell (HUVEC) activation, using Na51CrO4 as radioligand at 100 uM.; format: functional; method in brief: as §1
[17] = The compound was tested for inhibitory activity against intercellular adhesion molecule (ICAM)-1 mediated cell adhesion in Human aortic endothelial cell culture, by using HAEC surface expression assay.; format: functional, cell-based; method in brief: as §2
[18] = The compound was tested for inhibitory activity against vascular cell adhesion molecule (VCAM)-1 mediated cell adhesion in Human aortic endothelial cell culture, by using HAEC surface expression assay.; format: functional, cell-based; method in brief: as §3
Rattus norvegicus = test: Inhibitory activity against Mycobacterium-induced foot-pad edema(MFE); format: functional

Structure (SMILES): CC(C)Oc1c(C(N)=O)sc2ccccc12
inhibition at 100 µM [1]: 60%

IC50 [3]: 8.6 µM
IC50 [5]: 5.2 µM
IC50 [6]: 11 µM
Structure (SMILES): COc1ccc2ccc(C(N)=O)c(OC(C)C)c2c1
inhibition at 50 µM [2]: 86%
inhibition at 50 µM [4]: 81%

IC50 [7]: 3.6 µM
Structure (SMILES): CC(C)Sc1c(C(N)=O)sc2ccc(O)cc12

Structure (SMILES): COc1ccc2sc(C(N)=O)c(SCCCCC(=O)O)c2c1
inhibition at 100 µM [8]: 37%

Structure (SMILES): CCNC(=O)c1oc2ccc(OC)cc2c1OC(C)C
inhibition at 100 µM [8]: < 4%

Structure (SMILES): COc1ccc2sc(C(=O)NC(C)C)c(OC(C)C)c2c1
inhibition at 100 µM [9]: 26%

Structure (SMILES): COc1ccc2c(c1)c(OC)c(C(N)=O)[s+]2[O-] (centres undefined)
inhibition at 100 µM [10]: 40%

Structure (SMILES): CC(C)Sc1c(C(N)=O)sc2ccc(OCc3ccccc3)cc12
inhibition at 33 µM [11]: 24%

Structure (SMILES): CNC(=O)c1sc2ccc(OC)cc2c1SC(C)C
inhibition at 33 µM [11]: 61%

Structure (SMILES): CC(C)Oc1c(C(N)=O)oc2ccccc12
inhibition at 100 µM [1]: 20%

IC50 [3]: 9.2 µM
IC50 [5]: 3.7 µM
IC50 [6]: 10 µM
Structure (SMILES): COc1ccc2c(c1)c(OC(C)C)c(C(N)=O)n2C
inhibition at 50 µM [2]: 92%
inhibition at 50 µM [4]: 84%

Structure (SMILES): COc1ccc2sc(C(N)=O)c(OC(C)(C)C)c2c1
inhibition at 100 µM [12]: 97%

Structure (SMILES): CC(C)OC1=C(C(N)=O)S(=O)(=O)c2ccc(O)cc21
inhibition at 50 µM [13]: < 4%

Structure (SMILES): Cc1ccc2sc(C(N)=O)c(OC(C)C)c2c1
inhibition at 100 µM [1]: 61%

Structure (SMILES): COc1ccc2sc(C(N)=O)c(SCC(=O)O)c2c1
inhibition at 33 µM [11]: 7%

Structure (SMILES): COc1ccc2sc(C(=O)NCC(=O)O)c(OC(C)C)c2c1
inhibition at 100 µM [1]: < 4%

Structure (SMILES): CC(C)Oc1c(C(N)=O)sc2ccc(OCc3ccccc3)cc12
inhibition at 100 µM [1]: < 4%

Structure (SMILES): CNC(=O)c1c(OC(C)C)c2cc(OC)ccc2[s+]1[O-] (centres undefined)
inhibition at 100 µM [14]: 43%

Structure (SMILES): COc1ccc2sc(C(N)=O)c(Sc3ccccc3)c2c1
inhibition at 100 µM [1]: 48%

IC50 [6]: 34 µM
Structure (SMILES): COCn1c(C(N)=O)c(OC(C)C)c2cc(OC)ccc21

Structure (SMILES): CCNC(=O)c1sc2ccc(OC)cc2c1OC(C)C
Inhibition [15]: 64%

IC50 [6]: 12 µM
Structure (SMILES): COc1ccc2sc(C(N)=O)c(SC(C)C)c2c1

Structure (SMILES): COc1ccc2c(c1)c(OC(C)C)c(C(=O)NC(C)C)[s+]2[O-] (centres undefined)
inhibition at 100 µM [14]: 8%

Structure (SMILES): COc1ccc2sc(C(N)=O)c(OC)c2c1
inhibition at 100 µM [1]: 60%

Structure (SMILES): COc1ccc2sc(C(=O)Nc3cccc(C(=O)O)c3)c(OC(C)C)c2c1
inhibition at 100 µM [1]: 28%

Structure (SMILES): COc1ccc2c(c1)c(Oc1ccccc1)c(C(N)=O)[s+]2[O-] (centres undefined)
inhibition at 100 µM [16]: 15%

Structure (SMILES): COc1ccc2ccc(C(=O)Nc3ccccc3)c(OC(C)C)c2c1
inhibition at 100 µM [1]: < 4%

IC50 [17]: 10 µM
IC50 [3]: 6.6 µM
IC50 [5]: 4 µM
IC50 [18]: 4 µM
IC50 [6]: 8.7 µM
Structure (SMILES): COc1ccc2c(c1)c(OC(C)C)c(C(N)=O)[s+]2[O-] (centres undefined)
ID40 (Rattus norvegicus): 10.9 mg/kg

Structure (SMILES): COc1cccc2c(OC(C)C)c(C(N)=O)sc12
inhibition at 50 µM [13]: 35%
inhibition at 50 µM [2]: 21%
inhibition at 50 µM [4]: < 4%
